# Screening results (PubChem BioAssay)
# Only some compounds are listed: those with a hit (about 4.2% of all), similar ones and a draw of the others.
# UPR CHOP act: apoptotic UPR (CHOP) activation; AID 449763; 330,000 compounds, 0.34% hits; activation, % at 10 µM; CHO-CHOP luciferase reporter, luminescence; percent of tunicamycin response over DMSO baseline;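 active = at 10 µM dose, activation of 40% or more, normalized to positive control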;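 also: 100% = tunicamycin at 10 µg/mL and 0% = DMSO alone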
#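 System: CHO CHOP reporter cells. Amount: 500 cells per well. Buffer or medium: F12 medium, 10% FBS. Compound dosing: one dose, 10 µM in 0.5% DMSO. Incubation: 6 h compound exposure at 37 °C after overnight seeding. Technique: Steady-Glo luciferase luminescence. Benchmarks: tunicamycin and DMSO controls.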
# Hep lipid drop: hepatic lipid droplet formation modulation; AML12 mouse hepatocytes, oleate lipid droplets, BODIPY imaging; inhibition, % at 6.5 µM; 240,000 compounds, 0.4% hits;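 active = lipid droplet intensity inhibited by at least 50%, with more than 500 cells counted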
#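 Material – AML12 mouse liver cells · Also added – oleate loading, 100 µM · Compound dosing – 6.5 µM single-point dosing · Times – overnight treatment with compound plus oleate · Measured by – fluorescence imaging, 20x objective, two fields per well · Read-out – percent inhibition of filter-corrected integrated lipid droplet intensity per well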
# ANO1 activ: mouse TMEM16A channel activation, primary screen. Q8BHY3. HEK293 TMEM16A/YFP-H148Q/I152L, iodide quench fluorescence; stronger effect = lower value. B-score at 10 µM. 340,000 compounds, 0.3% hits;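 active = fluorescence-ratio B-score plate-corrected deviation score at least 3 library SD below zero, with starting fluorescence score within 5 deviations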;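 also: channel opened by trigger with iodide after compound preincubation; score built on the fluorescence ratio of max minus min over baseline; more negative score means more quench and so TMEM16A activation or potentiation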
# Target sequence (Q8BHY3 whole entry, looked up): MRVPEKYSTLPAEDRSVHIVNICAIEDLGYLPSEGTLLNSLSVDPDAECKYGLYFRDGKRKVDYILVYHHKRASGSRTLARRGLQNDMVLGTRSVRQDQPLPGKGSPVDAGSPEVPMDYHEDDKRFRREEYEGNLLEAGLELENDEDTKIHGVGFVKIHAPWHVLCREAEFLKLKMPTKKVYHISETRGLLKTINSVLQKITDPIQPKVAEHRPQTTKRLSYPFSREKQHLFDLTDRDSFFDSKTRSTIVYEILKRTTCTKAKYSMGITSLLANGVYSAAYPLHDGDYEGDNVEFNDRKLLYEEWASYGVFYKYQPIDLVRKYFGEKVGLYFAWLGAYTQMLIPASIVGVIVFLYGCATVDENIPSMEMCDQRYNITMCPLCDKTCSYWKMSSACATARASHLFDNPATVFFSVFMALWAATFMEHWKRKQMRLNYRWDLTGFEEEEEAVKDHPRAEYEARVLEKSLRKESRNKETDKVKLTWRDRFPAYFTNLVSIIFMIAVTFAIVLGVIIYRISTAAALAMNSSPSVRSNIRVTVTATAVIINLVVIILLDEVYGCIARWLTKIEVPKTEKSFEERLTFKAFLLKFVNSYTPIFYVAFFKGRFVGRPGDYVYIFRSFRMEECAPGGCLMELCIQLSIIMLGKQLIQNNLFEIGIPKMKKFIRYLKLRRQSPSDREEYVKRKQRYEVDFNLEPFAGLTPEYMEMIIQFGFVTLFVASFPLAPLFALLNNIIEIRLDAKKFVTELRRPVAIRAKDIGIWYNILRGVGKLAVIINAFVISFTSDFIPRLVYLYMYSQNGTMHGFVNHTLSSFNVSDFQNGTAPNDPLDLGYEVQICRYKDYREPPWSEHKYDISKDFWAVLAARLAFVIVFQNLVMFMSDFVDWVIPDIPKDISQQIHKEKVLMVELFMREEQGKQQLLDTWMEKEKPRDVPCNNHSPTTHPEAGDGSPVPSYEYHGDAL
# CHOP inh: blocks CHOP induction under ER stress; CHO-K1 CHOP-promoter luciferase, tunicamycin-induced, 15-18 h; 220,000 compounds, 3.8% hits; inhibition, % at 10 µM; AID 2732;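 active = compounds that reduced the stress-induced luciferase reporter signal by more than about 70% of percent inhibition, limit read from the data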;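 also: 0% = tunicamycin plus vehicle and 100% = wells without tunicamycin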
# TMEM16A inh: blocks the mouse calcium-activated chloride channel TMEM16A. normalized B-score (activity score, 25-100; higher = stronger inhibition) at 10 µM. Q8BHY3. HEK293 TMEM16A/YFP iodide influx fluorescence, ionomycin. AID 588511. 310,000 compounds, 1.2% hits;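 active = ratio plate-corrected score three or more library SD toward inhibition, starting fluorescence score within five deviations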;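 also: score derived from kinetic fluorescence span divided by baseline fluorescence per well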
# UPR XBP1 act: adaptive UPR (XBP1) activation. CHO-XBP1 luciferase reporter, IRE1-XBP1 UPR activation, luminescence; percent of tunicamycin response, DMSO as zero. activation, % at 20 µM. 330,000 compounds, 0.33% hits. AID 463104;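 active = versus positive control, 20 µM dose yields 30% or more activation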;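 also: 100% = tunicamycin at 10 µg/mL and 0% = DMSO only wells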
#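 incubation = overnight seeding at 37 °C, 6 h compound treatment at 37 °C | assay system = CHO-XBP1 cells stably carrying IRE1-XBP1-driven luciferase reporter | input = 1000 cells per well | detection = luciferase luminescence | dosing = single point, 20 µM final compound, 1% DMSO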
# Starred values were filed as active, the others as inactive; i = inactive; nt = no result given.
SMILES,UPR CHOP act,Hep lipid drop,ANO1 activ,CHOP inh,TMEM16A inh,UPR XBP1 act
O=C(Nc1nncs1)c1cc2c(s1)CCC2,4,-1,i,6,i,-1
Cc1cc(C)cc(N=Cc2[nH]c3ccc(Br)c(Cl)c3c2O)c1,nt,-1,i,103*,i,nt
COc1ccc(Cc2nc3ccccc3[nH]2)cc1OC,-2,-28,i,0,i,-2
Cc1cc(C(=O)CSc2nnc(-c3ccc(F)cc3)o2)c(C)n1CC1CCCO1 (stereo not given),0,nt,i,93*,i,-6
Clc1ccc2ccc3cccnc3c2n1,3,7,i,nt,i,-3
CC(C(=O)Nc1cccc(C#N)c1)N(C)CCOc1ccccc1 (stereo not given),2,-1,i,nt,i,1
O=C(N/N=C\c1cc(Br)cs1)C1COc2ccccc2O1 (stereo not given),1,nt,i,80*,i,-1
COc1cccc(NC(=O)Nc2nc(SC)ns2)c1,4,-30,i,nt,i,-5
CC(=O)N1CCN(C(=O)COC(=O)COc2ccc(C#N)cc2)CC1,1,nt,i,nt,i,-2
Cc1[nH]n(-c2ccccc2)c(=O)c1/C=N/Nc1nncc(-c2ccccc2)n1,5,-138,i,77*,i,1
O=C1S/C(=C\c2ccc(O)c([N+](=O)[O-])c2)C(=O)N1Cc1cccc([N+](=O)[O-])c1,0,-4,i,7,100*,3
CCN1CCN(c2ccc(S(=O)(=O)N3CCOCC3)cc2NC(=O)c2sccc2C)CC1,0,nt,i,nt,i,0
COC(=O)[C@H]1[C@@H](C)N(Cc2ccccc2)C(=O)N[C@H]1c1cccc(C(F)(F)F)c1,0,nt,i,nt,i,-2
C[C@H]1CN([C@@H](C)CO)C(=O)Cc2cc(NS(=O)(=O)c3ccc(Cl)cc3)ccc2O[C@@H]1CN(C)C(=O)Nc1cccc2ccccc12,0,nt,nt,nt,nt,-3
CCCCCN1CN(S(=O)(=O)c2cccs2)c2nc3ccccc3nc21,3,18,i,-1,i,1
CC1=C(C#N)C(NC(=O)c2cccc(Cl)c2)(C(F)(F)F)C(=O)N1 (stereo not given),1,-1,i,-5,i,-1
CC1=NN(c2ccc(C(=O)O)cc2)C(=O)/C1=C/c1ccc(-c2ccccc2F)o1,12,3,i,nt,100*,4
Cc1cc(=O)c(C(=O)Nc2cccc(N3CCCC3=O)c2)nn1-c1ccccc1F,1,nt,-46*,nt,nt,3
Cc1cc(C(=O)OCC(=O)c2ccc(Br)s2)c(C)o1,6,nt,nt,79*,i,4
O=C1CCc2ccccc2N1,1,1,i,20,i,-1
O=C(Cn1nnc(-c2ccccc2NC(=O)c2ccco2)n1)Nc1ccccc1,1,9,i,85*,i,2
Cc1c(-c2ccccc2)oc2c(C(=O)N3CCN(c4ccccc4F)CC3)cccc2c1=O,0,0,i,71*,i,1
CC1/C(=C\c2ccc(Cl)cc2)C(=O)C2CC1C2(C)C (stereo not given),3,1,i,76*,i,-2
CCCN(CC(=O)Nc1ccccc1OC)C(=O)c1ccc(S(=O)(=O)Nc2ccccc2OC)cc1,nt,nt,i,nt,nt,nt
Cc1nc(C2CCC3C4CCC5=CC(=O)CC[C@]5(C)C4CC[C@]23C)cs1 (stereo not given in full),7,-4,nt,76*,i,4
SMILES,UPR CHOP act,Hep lipid drop,ANO1 activ,CHOP inh,TMEM16A inh,UPR XBP1 act
O=c1[nH]cnc2c1C(c1ccccc1)c1c(nc[nH]c1=O)O2,1,3,i,nt,nt,-5
Cc1ccc(S(=O)(=O)Nc2ccc(C(OC(=O)c3ccccc3[N+](=O)[O-])(C(F)(F)F)C(F)(F)F)cc2)cc1,4,-18,i,76*,i,-1
CCSc1nsc(NC(=O)Nc2cccc(F)c2)n1,9,-28,i,nt,100*,3
CCOC(=O)c1ccc(N2C(=O)CC(N3CCC(Nc4ccc(F)cc4)CC3)C2=O)cc1 (stereo not given),0,-2,i,84*,i,-1
Cn1c(SCC(=O)c2ccc3c(c2)Cc2ccccc2-3)nnc1-c1cccc(N)c1,-2,18,i,93*,i,1
CC1(C)Cc2c(c(N3CCOCC3)nc3sc4c(N5CCOCC5)nnnc4c23)CS1,5,26,nt,15,i,58*
CC1(c2ccc([N+](=O)[O-])cc2)CC(C)(C)N(C(=O)c2ccccc2)c2ccccc21 (stereo not given),nt,21,nt,81*,nt,nt
NC(=O)CSc1ncc(-c2ccc([N+](=O)[O-])cc2)[nH]1,3,21,i,23,i,-4
Cc1nc(NC(=O)CCc2ccccc2)sc1C,4,-14,i,nt,i,1
O=C(COC(=O)CC1CC2CCC1C2)NC(=O)NCc1ccco1 (stereo not given),-3,5,i,82*,i,0
CC1CC(C)(C)CC2(C1)NC(=O)N(CC(=O)Nc1cc([N+](=O)[O-])ccc1F)C2=O (stereo not given),-3,nt,i,nt,nt,-4
C=CCOC(=O)C1=C(C)NC(SC)=C(C#N)C1c1ccc(OCC)cc1 (stereo not given),-3,nt,i,95*,i,-1
Cn1c(C(=O)OC(C(=O)NCc2ccco2)c2ccncc2)cc2sccc21 (stereo not given),5,3,i,3,i,-1
COc1cccc(NC(=S)N2CCn3c(nc4ccccc43)C2)c1,1,24,i,15,i,-3
O=Nc1c(O)n(Cc2ccc(Cl)cc2Cl)c2ccccc12,1,nt,i,87*,i,-2
Cc1cc2c(cc1S(=O)(=O)CCC(=O)N1CC(C)CC(C)C1)OCC(=O)N2 (stereo not given),-2,-1,i,nt,i,0
COc1ccc(C=NNc2nc3ccccc3s2)cc1,nt,nt,i,nt,nt,nt
O=C(COC(=O)C1CC2C=CC1C2)Nc1cccc(S(=O)(=O)N2CCCCC2)c1 (stereo not given),1,-2,i,17,i,-2
Cc1cccc(CSC(Nc2ccc(F)cc2)=C(C#N)C#N)c1,3,-45,i,66,100*,0
C=CCSc1nc(-c2ccccc2)c(C#N)c(=O)[nH]1,1,10,i,18,i,0
CC(=O)Nc1ccc(NC(=O)CCOc2ccccc2C)cc1,1,1,i,nt,i,5
Cc1ccc2nc(SCC(=O)N3CCCc4ccccc43)nc(=O)n2c1,nt,nt,i,nt,nt,nt
